From paper PMC9535927 (The Biochemical journal, 2020)
Read-outs that look alike come from different tables or passages of the source. Values belong to the molecule of their own block, whether it stands above or below them.

How the values were obtained:
[1] = system: ASCT2; format: cell-based, rat/human
[2] = Proton ionisation constants; format: physicochemical; settings: pH 7.4
[3] = cited from earlier work
[4] = molecular target: T1, rASCT2 (Rattus norvegicus, UniProt D3ZJ25); test: Glutamine uptake fluorescence assay; format: cell-based
T1 sequence (D3ZJ25 1-555): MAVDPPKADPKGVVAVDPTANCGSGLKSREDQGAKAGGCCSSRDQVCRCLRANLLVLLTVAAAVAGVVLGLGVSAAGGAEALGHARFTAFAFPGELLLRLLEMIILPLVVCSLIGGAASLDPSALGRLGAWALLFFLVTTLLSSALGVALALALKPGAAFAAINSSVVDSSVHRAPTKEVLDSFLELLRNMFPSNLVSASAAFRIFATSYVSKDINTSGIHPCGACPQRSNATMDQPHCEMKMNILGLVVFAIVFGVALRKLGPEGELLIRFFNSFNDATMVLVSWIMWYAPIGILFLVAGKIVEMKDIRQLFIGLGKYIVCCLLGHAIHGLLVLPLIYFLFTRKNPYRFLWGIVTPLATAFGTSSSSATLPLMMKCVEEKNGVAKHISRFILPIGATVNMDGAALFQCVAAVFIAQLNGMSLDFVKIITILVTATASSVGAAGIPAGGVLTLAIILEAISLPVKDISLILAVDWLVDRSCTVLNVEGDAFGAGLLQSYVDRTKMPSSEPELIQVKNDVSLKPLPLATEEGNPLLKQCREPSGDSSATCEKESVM

[5] = molecular target: ASCT2; settings: read-out: Ki (competes with alanine for the substrate binding site); cited from earlier work
[6] = molecular target: T2, ASCT2 (Homo sapiens, UniProt Q15758); test: Radiotracer flux: 14C BMAA uptake in ASCT2-transfected MDCK-II cell monolayers; format: cell-based
T2 sequence (Q15758 1-541): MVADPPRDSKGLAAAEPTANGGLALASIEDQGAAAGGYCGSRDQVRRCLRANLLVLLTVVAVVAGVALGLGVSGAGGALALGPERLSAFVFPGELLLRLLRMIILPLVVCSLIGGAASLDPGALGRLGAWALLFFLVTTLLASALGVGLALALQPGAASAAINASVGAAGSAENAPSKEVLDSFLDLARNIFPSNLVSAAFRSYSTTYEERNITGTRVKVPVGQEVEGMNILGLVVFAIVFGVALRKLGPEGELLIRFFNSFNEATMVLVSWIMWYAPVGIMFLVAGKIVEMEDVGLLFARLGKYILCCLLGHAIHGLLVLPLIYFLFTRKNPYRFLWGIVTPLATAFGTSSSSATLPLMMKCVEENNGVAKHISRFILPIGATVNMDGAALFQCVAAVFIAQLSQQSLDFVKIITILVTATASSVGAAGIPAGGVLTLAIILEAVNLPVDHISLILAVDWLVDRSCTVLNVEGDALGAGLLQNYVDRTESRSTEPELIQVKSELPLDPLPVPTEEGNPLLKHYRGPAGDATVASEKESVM
Summary of the method: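 ASCT2-transfected MDCK-II cells grown as monolayers on transwell membranes, assayed 48 h after transfection. After washing, 2 mM 14C BMAA was applied apically for 5 min. Apical and basolateral solutions were then aspirated and both sides washed. Cells were extracted in acetonitrile:water (50:50) and the extract counted by liquid scintillation. Uptake is given as pmol/min/cm2 and compared with non-ASCT2-expressing control cells.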

[7] = 4 mM (D-2,3-DAP: up to 4 mM), pH 7.40
[8] = 2 mM, pH 7.40, intracellular SCN-

SMILES: NCCC[C@H](N)C(=O)O [L-ornithine]
current elicited on application to ASCT2-expressing cells [1, 7]: not significantly different from zero

protonation of the α-amino group [2]: 20%
decrease in fluorescence emission in the Venus range (glutamine uptake) ([4]; 500 μM glutamine plus 2 mM test compound): 1.00 ± 1.14%
SMILES: NC[C@H](N)C(=O)O [L-DAP, L-2,3-diaminopropionic acid]
direction of evoked current at low pH ([1]; 2 mM, extracellular pH below 6.50, V = 0 mV): outwardly directed
current elicited on application to ASCT2-expressing cells [1, 8]: elicited an inwardly-directed current
apparent valence from slope of log(Km) vs. voltage ([1]; extracellular 140 mM NaCl, intracellular 130 mM NaSCN, pH 7.4): 0.21 ± 0.04
pKa of the α-amino group [3]: 6.7

SMILES: NC[C@@H](N)C(=O)O [D-2,3-DAP]
current elicited on application to ASCT2-expressing cells [1, 7]: did not produce any current

SMILES: NC(=O)CCCC(N)C(=O)O (centres unmarked) [homoglutamine]
current elicited on application to ASCT2-expressing cells ([1]; pH 7.4): outward current

SMILES: O=C(O)[C@@H]1C[C@@H](Cc2ccc(-c3ccccc3)cc2)CN1 [BPP, (R)-γ-(4-biphenylmethyl)-L-proline]
Ki [5]: 3000 nM

decrease in fluorescence emission in the Venus range (glutamine uptake) ([4]; 500 μM glutamine applied externally alone): 11.2 ± 0.89%
SMILES: NC(=O)CC[C@H](N)C(=O)O [glutamine]

SMILES: NCC[C@H](N)C(=O)O [L-DAB, L-2,4-diaminobutyric acid]
current elicited on application to ASCT2-expressing cells [1, 8]: produced an inward current, however, with smaller magnitude than that generated by L-DAP

SMILES: N[C@@H](COCc1ccccc1)C(=O)O [benzylserine]
decrease in fluorescence emission in the Venus range (glutamine uptake) ([4]; 500 μM glutamine plus 5 mM test compound): 2.70 ± 1.25%

SMILES: NCCCC[C@H](N)C(=O)O [L-lysine]
current elicited on application to ASCT2-expressing cells [1, 7]: not significantly different from zero

SMILES: CNC[C@H](N)C(=O)O [BMAA, β-N-Methylamino-L-Alanine]
inward current relative to the maximum anion current induced by L-alanine ([1]; pH 7.40, V = 0 mV): less than 20%
uptake of 14C BMAA ([6]; 2 mM, control cells (non-ASCT2 expressing)): 163 ± 36 pmol/min/cm^2
transport rate by ASCT2, fold lower than L-glutamine ([6]; if transported at all, inferred from sensitivity of uptake assay): at least 10 fold
